How the values were obtained:
Streptococcus mutans [1] = experiment: (§1) Compound is evaluated for the effect of saliva upon the antiplaque activity at 0% of saliva and at 0.01 percentage of compound; - = No plaque accumulation; type: functional, organism-based
Summary of the method: (§2)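 Hydroxylapatite plates were treated twice daily with 1-min exposures to aqueous compound (0.001–0.1%), air-dried and rinsed. They were then incubated anaerobically at 37 °C with S. mutans in sucrose medium for 48 h. The medium held 0, 5 or 50% pooled, centrifuged, filter-sterilised human saliva. Plaque and plate staining were scored visually after FD&C Red No. 3 dye. Staining was scored on plates run without organism.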

Streptococcus mutans [2] = experiment: Compound is evaluated for the effect of saliva upon the antiplaque activity at 0% of saliva and at 0.1 percentage of compound; - = No plaque accumulation; type: functional, organism-based; summary of the method: as §2
Streptococcus mutans [3] = experiment: Compound is evaluated for the effect of saliva upon the antiplaque activity at 5% of saliva and at 0.005 percentage of compound; + = Slight plaque accumulation; type: functional, organism-based; summary of the method: as §2
Streptococcus mutans [4] = experiment: Compound is evaluated for the effect of saliva upon the antiplaque activity at 5% of saliva and at 0.01 percentage of compound; + = Slight plaque accumulation; type: functional, organism-based; summary of the method: as §2
Streptococcus mutans [5] = experiment: Compound is evaluated for the effect of saliva upon the antiplaque activity at 50% of saliva and at 0.01 percentage of compound; + = Slight plaque accumulation; type: functional, organism-based; summary of the method: as §2
Streptococcus mutans [6] = experiment: Compound is evaluated for the effect of saliva upon the antiplaque activity at 0% of saliva and at 0.005 percentage of compound; + = Slight staining; type: functional, organism-based; summary of the method: as §2
Streptococcus mutans [7] = experiment: Compound is evaluated for the effect of saliva upon the antiplaque activity at 0% of saliva and at 0.01 percentage of compound; + = Slight staining; type: functional, organism-based; summary of the method: as §2
Streptococcus mutans [8] = experiment: Compound is evaluated for the effect of saliva upon the antiplaque activity at 0% of saliva and at 0.1 percentage of compound; - = No staining; type: functional, organism-based; summary of the method: as §2
Streptococcus mutans [9] = experiment: Compound is evaluated for the effect of saliva upon the antiplaque activity at 5% of saliva and at 0.01 percentage of compound; - = No staining; type: functional, organism-based; summary of the method: as §2
Streptococcus mutans [10] = experiment: Compound is evaluated for the effect of saliva upon the antiplaque activity at 50% of saliva and at 0.005 percentage of compound; - = No staining; type: functional, organism-based; summary of the method: as §2
Streptococcus mutans [11] = experiment: (§3) Compound is evaluated for the effect of saliva upon the antiplaque activity at 50% of saliva and at 0.01 percentage of compound; - = No staining; type: functional, organism-based; summary of the method: as §2
Streptococcus mutans [12] = experiment: Compound is evaluated for the effect of saliva upon the antiplaque activity at 50% of saliva and at 0.1 percentage of compound; - = No staining; type: functional, organism-based; summary of the method: as §2
Streptococcus mutans [13] = experiment: Compound is evaluated for the effect of saliva upon the antiplaque activity at 0% of saliva and at 0.001 percentage of compound; - = No plaque accumulation; type: functional, organism-based; summary of the method: as §2
Streptococcus mutans [14] = experiment: Compound is evaluated for the effect of saliva upon the antiplaque activity at 0% of saliva and at 0.005 percentage of compound; - = No plaque accumulation; type: functional, organism-based; summary of the method: as §2
Streptococcus mutans [15] = experiment: Compound is evaluated for the effect of saliva upon the antiplaque activity at 50% of saliva and at 0.1 percentage of compound; + = Slight plaque accumulation; type: functional, organism-based; summary of the method: as §2
Streptococcus mutans [16] = experiment: Compound is evaluated for the inhibition of plaque-forming enzyme of Streptococcus mutans OMZ-61; type: functional
Summary of the method: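 S. mutans OMZ-61 was grown anaerobically at 37 °C for 24 h in glucose medium. The cell-free filtrate, adjusted to pH 5.5, served as the dextran/levan sucrase source. Reactions contained 3 μmol 14C-sucrose in citrate phosphate buffer pH 5.5 with 4% EtOH and ran 2 h at 37 °C. MeOH-insoluble polysaccharide was counted by scintillation. Compounds were tested at 50, 160 and 500 μg base/mL, with lower levels if needed, and I50 was read graphically.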

Streptococcus mutans [17] = experiment: Compound is evaluated for the effect of saliva upon the staining potential at 0% of saliva and at 0.001 percentage of compound; - = No staining; type: functional, organism-based; summary of the method: as §2
Escherichia coli [18] = experiment: Minimum inhibitory concentration against Escherichia coli (Vogel); type: functional
Summary of the method: (§4)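 Serial twofold tube dilution in tryptose phosphate broth. Each compound was prepared as a 1000 μg/mL aqueous stock and diluted in double-strength broth, then 2×10^5 cells were added. Tubes were incubated aerobically at 37 °C for 24 h. The MIC was taken as the lowest concentration with no visible growth.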

Klebsiella pneumoniae = experiment: Minimum inhibitory concentration against Klebsiella pneumonia 39645; type: functional; summary of the method: as §4
Pseudomonas aeruginosa [19] = experiment: Compound is evaluated for the antimicrobial minimum inhibitory concentration against Pseudomonas aeruginosa MGH-1; type: functional
Streptococcus mutans [20] = experiment: Compound is evaluated for minimum plaque inhibitory concentration using a standard test organism, Streptococcus mutans OMZ-61; type: functional
Summary of the method: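 S. mutans OMZ-61 in pH 7.0 beef extract–trypticase medium with 0.5% sucrose. Sterile ceramic hydroxylapatite plates got two 1-min soaks in 0.1–0.001% compound, each followed by 1-min air-drying, then a 5-min water rinse. Plates were put in inoculated medium at 37 °C anaerobically for 24 h. The cycle was repeated for a second 24 h. Plaque was stained with 1% FD&C Red No. 3. Value is the lowest concentration completely preventing plaque.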

Staphylococcus aureus [21] = experiment: Compound is evaluated for the antimicrobial minimum inhibitory concentration against Staphylococcus aureus (Smith); type: functional; summary of the method: as §4
Proteus mirabilis [22] = experiment: Compound is evaluated for the antimicrobial minimum inhibitory concentration against Proteus mirabilis MGH-1; type: functional; summary of the method: as §4
Escherichia coli [23] = experiment: Antimicrobial minimum inhibitory concentration against Escherichia coli AB1932-1; type: functional; summary of the method: as §4
Escherichia coli [24] = experiment: Antimicrobial minimum inhibitory concentration against Escherichia coli 100/B22; type: functional; summary of the method: as §4
Proteus mirabilis [25] = experiment: Minimum antimicrobial inhibitory concentration against Proteus mirabilis MGH-1; type: functional; summary of the method: as §4
Pseudomonas aeruginosa [26] = experiment: Minimum antimicrobial inhibitory concentration against Pseudomonas aeruginosa MGH-2; type: functional; summary of the method: as §4
Streptococcus mutans [27] = experiment: as §1; type: functional, organism-based; remark: listed apart in the source
Summary of the method: (§5)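 Hydroxylapatite plate antiplaque assay against S. mutans run for 48 h, with two 1-min exposures to aqueous compound per 24 h. Growth medium contained 0, 5 or 50% pooled human saliva (paraffin-stimulated, centrifuged, filtered, membrane-sterilized). Plaque was stained with FD&C Red No. 3 and graded none, slight or moderate. Staining potential was scored on plates run without inoculum and graded none or slight.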

Streptococcus mutans [28] = experiment: Compound is evaluated for the effect of saliva upon the antiplaque activity at 0% of saliva and at 0.025 percentage of compound; - = No plaque accumulation; type: functional, organism-based; summary of the method: as §5
Streptococcus mutans [29] = experiment: Compound is evaluated for the effect of saliva upon the antiplaque activity at 0% of saliva and at 0.05 percentage of compound; - = No plaque accumulation; type: functional, organism-based; summary of the method: as §5
Streptococcus mutans [30] = experiment: Compound is evaluated for the effect of saliva upon the antiplaque activity at 50% of saliva and at 0.01 percentage of compound; type: functional, organism-based; summary of the method: as §5
Streptococcus mutans [31] = experiment: Compound is evaluated for the effect of saliva upon the antiplaque activity at 50% of saliva and at 0.025 percentage of compound; - = No plaque accumulation; type: functional, organism-based; summary of the method: as §5
Streptococcus mutans [32] = experiment: Compound is evaluated for the effect of saliva upon the antiplaque activity at 50% of saliva and at 0.05 percentage of compound; - = No plaque accumulation; type: functional, organism-based; summary of the method: as §5
Streptococcus mutans [33] = experiment: Compound is evaluated for the effect of saliva upon the antiplaque activity at 0% of saliva and at 0.025 percentage of compound; + = Slight staining; type: functional, organism-based; summary of the method: as §5
Streptococcus mutans [34] = experiment: Compound is evaluated for the effect of saliva upon the antiplaque activity at 0% of saliva and at 0.05 percentage of compound; + = Slight staining; type: functional, organism-based; summary of the method: as §5
Streptococcus mutans [35] = experiment: as §3; type: functional, organism-based; summary of the method: as §5; remark: listed apart in the source
Streptococcus mutans [36] = experiment: Compound is evaluated for the effect of saliva upon the antiplaque activity at 50% of saliva and at 0.025 percentage of compound; - = No staining; type: functional, organism-based; summary of the method: as §5
Streptococcus mutans [37] = experiment: Compound is evaluated for the effect of saliva upon the antiplaque activity at 50% of saliva and at 0.05 percentage of compound; - = No staining; type: functional, organism-based; summary of the method: as §5
Staphylococcus aureus [38] = experiment: Minimum antimicrobial inhibitory concentration against Staphylococcus aureus; type: functional; summary of the method: as §4
Streptococcus mutans [39] = experiment: Compound is evaluated for the effect of saliva upon the staining potential at 0% of saliva and at 0.01 percentage of compound; + = Slight staining; type: functional, organism-based; summary of the method: as §5
Streptococcus mutans [40] = experiment: Minimum plaque inhibitory concentration using a standard test organism, Streptococcus mutans OMZ-61; type: functional, organism-based
Summary of the method: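 Ceramic hydroxylapatite plates were soaked twice for 1 min each in compound at […] (aqueous), air-dried and rinsed, then hung in sucrose beef-extract medium (pH 7.0) inoculated with late-log S. mutans OMZ-61. Incubation was anaerobic at 37 °C for 24 h, and treatment plus reinoculation were repeated for a second 24 h. Plaque was stained with 1% FD&C Red No. 3 and scored visually. The value is the lowest concentration giving no plaque while medium growth matched control.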

Streptococcus mutans [41] = experiment: Compound is evaluated for the growth inhibition of Streptococcus mutans OMZ-61; type: functional

## CCCCCCCCCCCCCCCC[n+]1ccccc1.[Cl-]
Streptococcus mutans [1]
  Plaque accum: No plaque accumulation
Streptococcus mutans [2]
  Plaque accum: No plaque accumulation
Streptococcus mutans [3]
  Plaque accum: No plaque accumulation
Streptococcus mutans [4]
  Plaque accum: No plaque accumulation
Streptococcus mutans [5]
  Plaque accum: No plaque accumulation
Streptococcus mutans [6]
  Staining potential: No staining
Streptococcus mutans [7]
  Staining potential: No staining
Streptococcus mutans [8]
  Staining potential: No staining
Streptococcus mutans [9]
  Staining potential: No staining
Streptococcus mutans [10]
  Staining potential: No staining
Streptococcus mutans [11]
  Staining potential: No staining
Streptococcus mutans [12]
  Staining potential: No staining
Streptococcus mutans [13]
  Plaque accum: No plaque accumulation
Streptococcus mutans [14]
  Plaque accum: No plaque accumulation
Streptococcus mutans [15]
  Plaque accum: No plaque accumulation
Streptococcus mutans [16]
  I50: 95 (ug of base) ml-1
Streptococcus mutans [17]
  Staining potential: No staining

## Br.Br.N=c1ccn(CCCCCCn2ccc(=N)cc2)cc1
Escherichia coli [18]
  MIC: 500 µg/mL
Klebsiella pneumoniae
  MIC: > 500 µg/mL
Pseudomonas aeruginosa [19]
  MIC: > 500 µg/mL
Streptococcus mutans [20]
  Min plague Inhibitory: >1%
Staphylococcus aureus [21]
  MIC: 250 µg/mL
Proteus mirabilis [22]
  MIC: > 500 µg/mL

## CCCCC(CC)CNC(=N)NC(=N)NCCCCCCNC(=N)NC(=N)NCC(CC)CCCC.Cl.Cl (stereo not given) [ALEXIDINE DIHYDROCHLORIDE]
Escherichia coli [23]
  MIC: 1 µg/mL
Escherichia coli [18]
  MIC: 2 µg/mL
Escherichia coli [24]
  MIC: 1 µg/mL
Klebsiella pneumoniae
  MIC: 3.9 µg/mL
Proteus mirabilis [25]
  MIC: 31.3 µg/mL
Pseudomonas aeruginosa [26]
  MIC: 15.6 µg/mL
Streptococcus mutans [27]
  Plaque accum: No plaque accumulation
Streptococcus mutans [28]
  Plaque accum: No plaque accumulation
Streptococcus mutans [29]
  Plaque accum: No plaque accumulation
Streptococcus mutans [30]
  Plaque accum: No plaque accumulation
Streptococcus mutans [31]
  Plaque accum: No plaque accumulation
Streptococcus mutans [32]
  Plaque accum: No plaque accumulation
Streptococcus mutans [33]
  Staining potential: No staining
Streptococcus mutans [34]
  Staining potential: No staining
Streptococcus mutans [35]
  Staining potential: No staining
Streptococcus mutans [36]
  Staining potential: No staining
Streptococcus mutans [37]
  Staining potential: No staining
Streptococcus mutans [16]
  I50: 156 (ug of base) ml-1
Staphylococcus aureus [38]
  MIC: 0.5 µg/mL
Streptococcus mutans [39]
  Staining potential: No staining
Streptococcus mutans [40]
  Concentration: 0.005%
Streptococcus mutans [41]
  MIC: 0.5 (ug of base) ml-1

From ChEMBL document CHEMBL1122519, “Bispyridinamines: a new class of topical antimicrobial agents as inhibitors of dental plaque” (1984)
